Source: publication PMC3461162 (British Journal of Cancer, 2012)
Several values for one entry are separate records, joined by “and”; a condition that tells them apart may be missing. Identical values can stand only once. Entries after “also recorded” stand apart in the source; their conditions may differ.

Columns and labels:
Format in all cases: in vivo, human
[1] = system: pAKT, p4E-BP1 and pS6 in tumour biopsies; test: Immunohistochemistry of paired pre- and post-dose tumour biopsies; conditions: two patients with baseline and post-dose tumour sample
[2] = system: advanced solid tumours or lymphomas; test: Tumour response by RECIST v1.0
Outline: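 Patients got a single oral dose on day 1, then continuous twice-daily dosing until disease progression or unmanageable toxicity. Baseline RECIST assessment used CT or MRI of chest, abdomen and pelvis before treatment, repeated every 8 weeks.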

[3] = Phase I dose-escalation safety and tolerability: adverse events, DLTs, MTD
Outline: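 Multicentre, open-label, dose-escalation study. A single oral dose on day 1 was followed one week later by continuous twice-daily dosing, starting at 10 mg. The first three cohorts got solution, later cohorts tablets. AEs were graded by CTC v3.0 from consent to 30 days after stopping. DLT: a CTC grade 3 AE, or a laboratory abnormality with clinical signs, within 42 days (extended from 35). MTD: last dose below the non-tolerated dose.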

[4] = 10 mg BID solution (n=5), CTCAE grade 1–2
[5] = 10 mg BID solution (n=5), CTCAE grade ⩾3
[6] = 20 mg BID solution (n=3), CTCAE grade 1–2
[7] = 20 mg BID solution (n=3), CTCAE grade ⩾3
[8] = 40 mg BID solution (n=6), CTCAE grade 1–2
[9] = 40 mg BID solution (n=6), CTCAE grade ⩾3
[10] = 40 mg BID tablet (n=7), CTCAE grade 1–2
[11] = 40 mg BID tablet (n=7), CTCAE grade ⩾3
[12] = 60 mg BID tablet (n=7), CTCAE grade 1–2
[13] = 60 mg BID tablet (n=7), CTCAE grade ⩾3
[14] = 90 mg BID tablet (n=11), CTCAE grade 1–2
[15] = 90 mg BID tablet (n=11), CTCAE grade ⩾3
[16] = 120 mg BID tablet (n=10), CTCAE grade 1–2
[17] = 120 mg BID tablet (n=10), CTCAE grade ⩾3
[18] = CTCAE grade 3, all cohorts, a patient may have experienced more than one DLT
[19] = Total (n=49), Any grade occurring in cycle 1/2

For `COc1ccc(-c2ccc3c(N4CCOC[C@@H]4C)nc(N4CCOC[C@@H]4C)nc3n2)cc1CO` [AZD8055], the “Biomarker modulation for pAKT, p4E-BP1 and pS6 in tumour samples” value [1] was “did not show conclusive evidence of biomarker modulation”, the “Patients with stable disease for ⩾4 months” value (shortened to “Patients with stable disease”) ([2]; 10 mg BID) was 1/5 and the “Patients with stable disease” value ([2]; 60 mg BID) was 1/7. The “Patients with stable disease” value ([2]; 90 mg BID) was 1/11, the “Patients with stable disease” value ([2]; all cohorts) was “Seven” and the “RECIST complete or partial responses” value ([2]; all cohorts) was “no RECIST responses were seen; also recorded: No complete or partial responses were observed”. For the same compound, the “Duration of stable disease, range” value ([2]; seven patients with stable disease for ⩾4 months) was 115 to 398 days, the “Fatigue: patients with AZD8055-related AE, n (%)” value (shortened to “Fatigue: patients … (%)”) [3, 4] was 1 (20) % and the “Hyperglycaemia: patients with AZD8055-related AE, n (%)” value (shortened to “Hyperglycaemia: patients … (%)”) [3, 4] was 0%. For the same compound, the “Increased ALT: patients with AZD8055-related AE, n (%)” value (from here on “Increased ALT: patients … (%)”) [3, 4] was 1 (20) %, the “Increased AST: patients with AZD8055-related AE, n (%)” value (“Increased AST: patients … (%)” below) [3, 4] was 1 (20) % and the “Increased GGT: patients with AZD8055-related AE, n (%)” value (shortened to “Increased GGT: patients … (%)”) [3, 4] was 0%. The “Nausea: patients with AZD8055-related AE, n (%)” value (“Nausea: patients … (%)” for short) [3, 4] was 2 (40) %, the “Stomatitis: patients with AZD8055-related AE, n (%)” value (“Stomatitis: patients … (%)” for short) [3, 4] was 0% and the “Fatigue: patients … (%)” value [3, 5] was 0%. The “Hyperglycaemia: patients … (%)” value [3, 5] was 0%, the “Increased ALT: patients … (%)” value [3, 5] was 0% and the “Increased AST: patients … (%)” value [3, 5] was 0%. For the same compound, the “Increased GGT: patients … (%)” value [3, 5] was 0%, the “Nausea: patients … (%)” value [3, 5] was 0% and the “Stomatitis: patients … (%)” value [3, 5] was 0%. For the same compound, the “Fatigue: patients … (%)” value [3, 6] was 0%, the “Hyperglycaemia: patients … (%)” value [3, 6] was 0% and the “Increased ALT: patients … (%)” value [3, 6] was 0%. The “Increased AST: patients … (%)” value [3, 6] was 0%, the “Increased GGT: patients … (%)” value [3, 6] was 0% and the “Nausea: patients … (%)” value [3, 6] was 1 (33) %. The “Stomatitis: patients … (%)” value [3, 6] was 1 (33) %, the “Fatigue: patients … (%)” value [3, 7] was 0% and the “Hyperglycaemia: patients … (%)” value [3, 7] was 0%. The “Increased ALT: patients … (%)” value [3, 7] was 1 (33) %, the “Increased AST: patients … (%)” value [3, 7] was 1 (33) % and the “Increased GGT: patients … (%)” value [3, 7] was 0%. The “Nausea: patients … (%)” value [3, 7] was 0%, the “Stomatitis: patients … (%)” value [3, 7] was 0% and the “Patients with DLT (grade 3 rise in transaminases)” value (“Patients with DLT” for short) ([3]; 40 mg BID solution) was 1. The “Fatigue: patients … (%)” value [3, 8] was 2 (33) %, the “Hyperglycaemia: patients … (%)” value [3, 8] was 0% and the “Increased ALT: patients … (%)” value [3, 8] was 0%. The “Increased AST: patients … (%)” value [3, 8] was 0%, the “Increased GGT: patients … (%)” value [3, 8] was 1 (17) % and the “Nausea: patients … (%)” value [3, 8] was 0%. The “Stomatitis: patients … (%)” value [3, 8] was 1 (17) %, the “Fatigue: patients … (%)” value [3, 9] was 0% and the “Hyperglycaemia: patients … (%)” value [3, 9] was 0%. The “Increased ALT: patients … (%)” value [3, 9] was 1 (17) %, the “Increased AST: patients … (%)” value [3, 9] was 1 (17) % and the “Increased GGT: patients … (%)” value [3, 9] was 0%. The “Nausea: patients … (%)” value [3, 9] was 0%, the “Stomatitis: patients … (%)” value [3, 9] was 0% and the “Fatigue: patients … (%)” value [3, 10] was 1 (14) %. The “Hyperglycaemia: patients … (%)” value [3, 10] was 1 (14) %, the “Increased ALT: patients … (%)” value [3, 10] was 0% and the “Increased AST: patients … (%)” value [3, 10] was 0%. The “Increased GGT: patients … (%)” value [3, 10] was 0%, the “Nausea: patients … (%)” value [3, 10] was 1 (14) % and the “Stomatitis: patients … (%)” value [3, 10] was 0%. For the same compound, the “Fatigue: patients … (%)” value [3, 11] was 0%, the “Hyperglycaemia: patients … (%)” value [3, 11] was 0% and the “Increased ALT: patients … (%)” value [3, 11] was 1 (14) %. The “Increased AST: patients … (%)” value [3, 11] was 0%, the “Increased GGT: patients … (%)” value [3, 11] was 0% and the “Nausea: patients … (%)” value [3, 11] was 0%. For the same compound, the “Stomatitis: patients … (%)” value [3, 11] was 0%, the “Fatigue: patients … (%)” value [3, 12] was 1 (14) % and the “Hyperglycaemia: patients … (%)” value [3, 12] was 0%. The “Increased ALT: patients … (%)” value [3, 12] was 1 (14) %, the “Increased AST: patients … (%)” value [3, 12] was 1 (14) % and the “Increased GGT: patients … (%)” value [3, 12] was 1 (14) %. The “Nausea: patients … (%)” value [3, 12] was 0%, the “Stomatitis: patients … (%)” value [3, 12] was 0% and the “Fatigue: patients … (%)” value [3, 13] was 0%. For the same compound, the “Hyperglycaemia: patients … (%)” value [3, 13] was 0%, the “Increased ALT: patients … (%)” value [3, 13] was 0% and the “Increased AST: patients … (%)” value [3, 13] was 1 (14) %. For the same compound, the “Increased GGT: patients … (%)” value [3, 13] was 1 (14) %, the “Nausea: patients … (%)” value [3, 13] was 0% and the “Stomatitis: patients … (%)” value [3, 13] was 0%. The “Patients with DLT” value ([3]; 90 mg BID tablet) was 1 and 1/9, the “Fatigue: patients … (%)” value [3, 14] was 1 (9) % and the “Hyperglycaemia: patients … (%)” value [3, 14] was 3 (27) %. The “Increased ALT: patients … (%)” value [3, 14] was 2 (18) %, the “Increased AST: patients … (%)” value [3, 14] was 1 (9) % and the “Increased GGT: patients … (%)” value [3, 14] was 0%. For the same compound, the “Nausea: patients … (%)” value [3, 14] was 2 (18) %, the “Stomatitis: patients … (%)” value [3, 14] was 2 (18) % and the “Fatigue: patients … (%)” value [3, 15] was 0%. The “Hyperglycaemia: patients … (%)” value [3, 15] was 0%, the “Increased ALT: patients … (%)” value [3, 15] was 1 (9) % and the “Increased AST: patients … (%)” value [3, 15] was 2 (18) %. For the same compound, the “Increased GGT: patients … (%)” value [3, 15] was 1 (9) %, the “Nausea: patients … (%)” value [3, 15] was 0% and the “Stomatitis: patients … (%)” value [3, 15] was 0%. For the same compound, the “Patients with DLT” value ([3]; 120 mg BID cohort, patients evaluable for DLT) was 3 and 3/9, the “Fatigue: patients … (%)” value [3, 16] was 2 (20) % and the “Hyperglycaemia: patients … (%)” value [3, 16] was 2 (20) %. The “Increased ALT: patients … (%)” value [3, 16] was 1 (10) %, the “Increased AST: patients … (%)” value [3, 16] was 1 (10) % and the “Increased GGT: patients … (%)” value [3, 16] was 1 (10) %. The “Nausea: patients … (%)” value [3, 16] was 1 (10) %, the “Stomatitis: patients … (%)” value [3, 16] was 2 (20) % and the “Fatigue: patients … (%)” value [3, 17] was 0%. For the same compound, the “Hyperglycaemia: patients … (%)” value [3, 17] was 0%, the “Increased ALT: patients … (%)” value [3, 17] was 2 (20) % and the “Increased AST: patients … (%)” value [3, 17] was 2 (20) %. The “Increased GGT: patients … (%)” value [3, 17] was 0%, the “Nausea: patients … (%)” value [3, 17] was 0% and the “Stomatitis: patients … (%)” value [3, 17] was 0%. For the same compound, the Non-tolerated dose ([3]; BID, DLTs in 3/9 evaluable patients) was 120 mg, the “DLTs: Increased ALT, Total (%)” value [3, 18] was 3 (6) % and the “DLTs: Increased AST, Total (%)” value [3, 18] was 3 (6) %. The “Fatigue: patients … (%)” value [3, 19] was 8 (16) %, the “Hyperglycaemia: patients … (%)” value [3, 19] was 6 (12) % and the “Increased ALT: patients … (%)” value [3, 19] was 11 (22) %. The “Increased AST: patients … (%)” value [3, 19] was 11 (22) %, the “Increased GGT: patients … (%)” value [3, 19] was 5 (10) % and the “Nausea: patients … (%)” value [3, 19] was 7 (14) %. For the same compound, the “Stomatitis: patients … (%)” value [3, 19] was 6 (12) %, the “Fatigue: patients … (%)” value ([3]; Total (n=49), CTCAE grade 1–2) was 8 (16) % and the “Hyperglycaemia: patients … (%)” value ([3]; Total (n=49), CTCAE grade 1–2) was 6 (12) %. The “Increased ALT: patients … (%)” value ([3]; Total (n=49), CTCAE grade 1–2) was 5 (10) %, the “Increased AST: patients … (%)” value ([3]; Total (n=49), CTCAE grade 1–2) was 4 (8) % and the “Increased GGT: patients … (%)” value ([3]; Total (n=49), CTCAE grade 1–2) was 3 (6) %. For the same compound, the “Nausea: patients … (%)” value ([3]; Total (n=49), CTCAE grade 1–2) was 7 (14) %, the “Stomatitis: patients … (%)” value ([3]; Total (n=49), CTCAE grade 1–2) was 6 (12) % and the “Fatigue: patients … (%)” value ([3]; Total (n=49), CTCAE grade ⩾3) was 0%. The “Hyperglycaemia: patients … (%)” value ([3]; Total (n=49), CTCAE grade ⩾3) was 0%, the “Increased ALT: patients … (%)” value ([3]; Total (n=49), CTCAE grade ⩾3) was 6 (12) % and the “Increased AST: patients … (%)” value ([3]; Total (n=49), CTCAE grade ⩾3) was 7 (14) %. For the same compound, the “Increased GGT: patients … (%)” value ([3]; Total (n=49), CTCAE grade ⩾3) was 2 (4) %, the “Nausea: patients … (%)” value ([3]; Total (n=49), CTCAE grade ⩾3) was 0% and the “Stomatitis: patients … (%)” value ([3]; Total (n=49), CTCAE grade ⩾3) was 0%. The “Fatigue, AE assessed to be related to AZD8055, frequency” value ([3]; all patients (n=49)) was 16%, the “Maximum tolerated dose (MTD)” value ([3]; oral, patients with advanced solid tumours or lymphomas) was 90 mg BID and the “Patients requiring dose reductions as a result of increased transaminases, assessed to be AZD8055-related” value ([3]; three patients, one each in the 60, 90 and 120 mg BID tablet groups) was 6%. The “Patients with a dose interruption” value ([3]; within cycles 1 and 2, 11 patients, 7 because of an AE) was 22%.
